Source: PubChem (Johns Hopkins Ion Channel Center)
A selection: hits, their analogues and other compounds. The true share with any hit is near 3.5%.
MrgX1 ag – agonists of human MrgX1 receptor; MrgX1-HEK293 cells, Fluo-4 calcium fluorescence, agonist mode; active compounds read high; B-score at 10 µM; hit rate 0.44% among 310,000; AID 588627;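 active means calcium response B-score plate-corrected fluorescence ratio at least 3 library SD, with starting fluorescence B-score inside 5 SD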
Target sequence (Q96LB2 whole entry, looked up): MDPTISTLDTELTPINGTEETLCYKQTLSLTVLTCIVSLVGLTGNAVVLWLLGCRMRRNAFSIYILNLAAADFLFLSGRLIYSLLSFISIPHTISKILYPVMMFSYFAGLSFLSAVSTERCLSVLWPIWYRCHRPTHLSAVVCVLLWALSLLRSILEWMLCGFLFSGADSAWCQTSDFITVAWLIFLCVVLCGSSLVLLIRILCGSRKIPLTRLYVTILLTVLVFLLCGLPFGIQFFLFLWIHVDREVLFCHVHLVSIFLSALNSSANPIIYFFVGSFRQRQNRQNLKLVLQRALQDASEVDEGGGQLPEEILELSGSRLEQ
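System – MrgX1-expressing HEK293 cells · Incubation – cells plated overnight, dye loaded 0.5 h 37 °C, 0.5 h room temperature · Technique – kinetic Fluo-4 NW fluorescence of intracellular calcium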
MrgX1 PAM – allosterically activates human MrgX1 receptor signaling | MrgX1-HEK293, Fluo-4 calcium flux, FDSS; active compounds read high | hit rate 0.63% among 310,000 | AID 588675 | B-score at 10 µM | Q96LB2;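 active means plate-corrected calcium response at least 3 library SD above typical, normal starting fluorescence, not activating the receptor alone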;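 further: compound read alongside a low EC10 to EC30 dose of BAM8-22 agonist; peak minus trough fluorescence over baseline measured at the second addition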
RGS4 pot – potentiators or activators of RGS4. hit rate 0.92% among 310,000. B-score at 10 µM. HEK293 M3R/inducible RGS4, carbachol calcium flux Fluo4; active compounds read low. AID 463111;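 active means B-score of the integrated calcium signal more than 4 SD below the library mean, with starting fluorescence not abnormally high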;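 further: negative B-score means reduced calcium response which marks RGS4 activation or potentiation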
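Detection: kinetic calcium fluorescence imaging with Fluo4-AM dye, 2 µM / Material: HEK293 cells with stable M3R and inducible RGS4 / Schedule: recording 10 s baseline at 1 Hz, 100 s post-agonist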
MrgX1 antagonist – blocks BAM8-22 activation of human MrgX1 receptor; MRGX1-HEK293 calcium flux, Fluo-4, BAM8-22 antagonism; active compounds read low; hit rate 1.3% among 310,000; B-score at 10 µM; Q96LB2;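 active means calcium-response B-score plate-corrected more than 3 library SD below zero, starting fluorescence within 5 deviations, no agonist response on first addition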;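 further: peak minus trough fluorescence over baseline after final BAM8-22 challenge near maximal dose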
RGS4 block – human RGS4 inhibition. P49798. HEK293 M3R/RGS4 inducible, Fluo-4 calcium flux; active compounds read high; triggered by carbachol at its EC20. B-score at 10 µM. hit rate 0.45% among 310,000. AID 463165;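 active means B-score, a plate-corrected calcium signal, over three deviations above library mean, with baseline fluorescence within five deviations of library mean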;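 further: RGS4 expression induced by doxycycline in cells with stable M3 receptor; B-score is computed from the integrated fluorescence ratio over baseline after carbachol; higher B-score means a larger calcium signal and so more RGS4 inhibition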
Target sequence (P49798 whole entry, looked up): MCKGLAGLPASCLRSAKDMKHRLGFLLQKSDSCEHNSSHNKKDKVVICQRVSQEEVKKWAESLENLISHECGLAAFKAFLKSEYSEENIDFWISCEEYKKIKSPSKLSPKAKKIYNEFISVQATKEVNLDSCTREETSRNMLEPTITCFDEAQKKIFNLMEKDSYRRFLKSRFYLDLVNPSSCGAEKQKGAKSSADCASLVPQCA
The depositor's hits bear a star; i = inactive; . = not tested or not shown.

SMILES	MrgX1 ag	MrgX1 PAM	RGS4 pot	MrgX1 antagonist	RGS4 block
COc1cc(/C=C(\C#N)C(=O)NC2CCCCC2)ccc1OCc1ccc(C(=O)O)cc1	i	7.6*	i	i	i
Cc1cccc(C(=O)NC(=S)Nc2ccccc2C(=O)O)c1	i	i	i	i	i
CCS(=O)(=O)N1CCN(S(=O)(=O)c2ccc3c(c2)OCCO3)CC1	i	i	i	i	i
COc1cccc(S(=O)(=O)Nc2cccc(C(=O)N3CCOCC3)c2)c1	i	i	-7.5*	i	i
CCOC(=O)c1nn(-c2cc(C(=O)OC)cc(C(=O)OC)c2)cc1O	i	i	i	i	i
COc1ccc(CNC(=O)COc2cc(=O)n(C)c3ccccc23)cc1	i	i	i	i	i
Cc1ccc(NC(=O)c2cccc(NC(=O)/C=C/c3ccco3)c2)cc1C	i	i	-9.6*	i	i
Cc1nn(Cc2c(Cl)cccc2Cl)c(C)c1NC(=O)CCCn1nc(C)c([N+](=O)[O-])c1C	i	i	i	-4.5*	i
O=C(OCc1nc2ccsc2c(=O)[nH]1)c1ccc(Cl)s1	i	i	i	i	i
CC12CCC(C(=O)O)(c3nc4cc([N+](=O)[O-])ccc4nc31)C2(C)C (stereo not given)	i	i	i	i	i
CN(CC(=O)Nc1ccccc1Br)C(=O)c1cccn1C	i	i	i	i	i
COCCNC(=O)C(c1ccco1)N(C(=O)Cn1nnc2ccccc21)c1ccc(C)cc1C (stereo not given)	i	7.9*	i	i	i
CC1CCN(C(=O)Cn2nnc(-c3ccc([N+](=O)[O-])cc3)n2)CC1	i	i	i	i	i
COC1=C(Nc2ccc(C)cc2)C(=O)c2ccccc2C1=O	i	17*	i	i	i
O=C1[C@H]2[C@@H](c3ccc(Cl)cc3)N3C(=O)N(c4cccc(Cl)c4)C(=O)[C@@]3(Cc3ccccc3)[C@H]2C(=O)N1C1CCCCC1	i	i	i	i	i
CC(OC(=O)CCN=C1NS(=O)(=O)c2ccccc21)C(=O)Nc1ccc(F)cc1 (stereo not given)	i	i	i	i	i
CCCN1C(=O)/C(=C/c2ccc(N3CCCC3)c(C)c2)NC1=S	47*	i	i	i	i
CCCc1nc(SCC(=O)N2CCC(Cc3ccccc3)CC2)c2c(=O)n(C)c(=O)n(C)c2n1	i	i	-7.3*	i	i
COc1ccc(-n2c(C)cc(/C=C(\C#N)C(=O)NCc3ccco3)c2C)cc1	i	i	i	-4.9*	i
COCC1CCCCN1C(=O)c1cccc(OC2CCN(C(=O)C3CC3)CC2)c1 (stereo not given)	i	i	i	i	i
N=C1SC(c2ccccc2)C(=O)N1c1ncc(Cc2ccccc2)s1 (stereo not given)	i	i	i	i	i
O=C(Nc1ccc(Br)cc1)c1ccc2c(c1)OCO2	i	i	i	i	i
Cc1cc(C(=O)N/N=C/C=C/c2ccc(Br)cc2)n[nH]1	i	i	i	-5.6*	i
COc1cc(OC)c(C(=O)Nc2ccncc2)cc1OC	i	i	i	i	i
CN1/C(=C\C=C2/SC(=S)NC2=O)C(C)(C)c2ccccc21	28*	i	i	i	i
SMILES	MrgX1 ag	MrgX1 PAM	RGS4 pot	MrgX1 antagonist	RGS4 block
NC(=O)COC(=O)c1c2c(nc3ccccc13)CCCCC2	i	i	i	i	i
COc1ccccc1C(=O)NC(=O)COC(=O)c1cccc(C)c1O	i	i	i	i	i
CCOC(=O)CCc1c(C(=O)OCC)[nH]c(CC)c1C(=O)OCc1ccccc1	i	i	-7.5*	i	i
COc1cc2ccccc2cc1C(=O)Nc1sc2c(c1C(N)=O)CCN(C(C)C)C2	i	i	-7.5*	i	i
Cc1cccc(C)c1NC(=O)c1sccc1SCc1cccc(C(F)(F)F)c1	i	i	i	-5*	i
COc1ccc(-c2csc(NC(=O)CSCC(=O)Nc3cc(C)on3)n2)cc1OC	29*	i	i	i	i
CCOC(=O)c1cc2c(ccn2C)n1Cc1ccc(Cl)cc1	i	i	i	i	i
CCOc1cc(/C=C2\C(=N)N3N=C(N4CCCCC4)SC3=NC2=O)ccc1OC(=O)c1ccco1	i	i	i	i	i
COc1ccc(CSC(=N)N)cc1[N+](=O)[O-]	39*	i	i	i	i
Cc1ccc2c(CN3CCC(C)CC3)cc(=O)oc2c1	i	i	i	i	i
Cc1ccnc(NC(=O)CSc2ccc3c(c2)OCCO3)c1	i	i	-7.3*	i	i
CC(=O)C(C(C)=O)c1cc(NS(=O)(=O)c2ccccc2)ccc1NS(=O)(=O)c1ccccc1	i	13*	i	i	i
CCOc1cc(/C=N/Nc2nc(-c3cccc(S(=O)(=O)N4CCCC4)c3)cs2)ccc1O	i	i	-8.8*	i	i
COc1ccccc1OCC(=O)N/N=C/c1c(O)ccc2ccccc12	i	i	-7.6*	i	i
Cc1sc2ncnc(N/N=C/c3ccc(O)cc3)c2c1C	i	i	i	i	i
COc1ccc(S(=O)(=O)/N=C2/NC(=O)/C(=C/c3ccco3)S2)cc1	i	7.5*	i	i	i
O=C(CSCc1cnn(-c2ccccc2)c1-n1cccc1)NCc1ccc2c(c1)OCO2	.	.	-7.3*	.	i
CCC(=O)N(CCO)Cc1cc2ccc(C)c(C)c2[nH]c1=O	i	i	i	i	i
CCOc1cc(/C=N/N=C/c2ccc(O)c(OCC)c2)ccc1O	i	i	i	i	i
O=C(CCSc1ccc(Cl)cc1)N1CCN(c2ccc(O)cc2)CC1	i	i	-7.2*	i	i
O=[N+]([O-])c1cc(S(=O)(=O)C(F)(F)F)ccc1NCC1CCCO1 (stereo not given)	i	i	i	i	i
Clc1ccc(OCc2nc3ccccc3[nH]2)cc1	i	i	i	i	i
CC(=O)O[C@H]1CC[C@]2(C)[C@H]3CC=C4[C@@H]5[C@@H](C)[C@H](C)CC[C@]5(C(=O)O)CC[C@@]4(C)[C@]3(C)CC[C@H]2C1(C)C	i	i	i	i	14*
CS(=O)(=O)c1ccc2c(c1)sc1nc(=O)c(/C=C3/C=CC(=O)C(O)=C3)c(N)n12	i	28*	i	i	i
Cc1c(C)n2c(SCC(=O)N3CC(C)OC(C)C3)nnc2[nH]c1=O (stereo not given)	i	i	i	i	i
C=CCOc1ccn(C)c(=O)n1	i	i	i	i	i
COc1ccccc1OCCC(=O)OCC(=O)NC(C)c1ccccc1 (stereo not given)	i	i	i	-6.1*	i
